In ChEMBL document CHEMBL5331142, “Novel 1,4-Dihydropyridines as Specific Binders and Activators of SIRT3 Impair Cell Viability and Clonogenicity and Downregulate Hypoxia-Induced Targets in Cancer Cells” (J Med Chem, 2023):
Active and inactive are the calls of the source. The rule behind the calls is not given here.

Legend:
[1] = biological target: T1, NAD-dependent protein deacetylase sirtuin-3, mitochondrial (Homo sapiens) (UniProt Q9NTG7); assay: Activation of N-terminal his-tagged human SIRT3 (114 to 380 residues) deacylation activity expressed in Escherichia coli at 10 uM using ACS2-acK642 as substrate in presence of NAD+ by NADH oxidation-coupled enzymatic assay; conditions: filed as activator
T1 sequence (whole entry): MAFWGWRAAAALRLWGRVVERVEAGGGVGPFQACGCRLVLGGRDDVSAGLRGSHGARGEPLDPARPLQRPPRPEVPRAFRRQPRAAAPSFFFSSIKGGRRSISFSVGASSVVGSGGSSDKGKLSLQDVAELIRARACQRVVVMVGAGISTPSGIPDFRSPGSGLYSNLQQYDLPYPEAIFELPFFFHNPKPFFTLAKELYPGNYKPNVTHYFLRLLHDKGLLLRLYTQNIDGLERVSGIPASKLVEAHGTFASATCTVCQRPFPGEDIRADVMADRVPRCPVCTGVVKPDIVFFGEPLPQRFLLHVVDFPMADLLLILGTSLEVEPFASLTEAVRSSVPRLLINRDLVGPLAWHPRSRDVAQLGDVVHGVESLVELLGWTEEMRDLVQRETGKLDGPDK
How it was run: (§1)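 Coupled PncA/GDH deacylation assay following NADPH oxidation to NADP+. 1.5 μM sirtuin, 50 μM substrate peptide, 100 μM NAD+, compound at 10 μM, 5% final DMSO. Isoform-specific physiological substrates: p53-acK381 (SIRT1), […] (SIRT2), ACS2-acK642 (SIRT3), CPS1-succK537 (SIRT5). Sirtuins expressed in E. coli, Ni-NTA purified, tag cleaved, then size-exclusion chromatography.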

[2] = biological target: T1, NAD-dependent protein deacetylase sirtuin-3, mitochondrial (Homo sapiens); assay: Activation of N-terminal his-tagged human SIRT3 (114 to 380 residues) deacylation activity expressed in Escherichia coli at 100 uM using ACS2-acK642 as substrate in presence of NAD+ by NADH oxidation-coupled enzymatic assay
How it was run: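 Coupled PncA/GDH deacylation assay following NADPH oxidation to NADP+. 1.5 μM SIRT3 (E. coli-expressed, tag removed) with 50 μM ACS2-acK642 peptide and 100 μM NAD+, compound at 100 μM, 5% final DMSO.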

[3] = system: CAL-62; assay: Downregulation of EPAS-1 expression in human CAL-62 cells at 1 uM incubated for 48 hrs under hypoxia condition by Western blot analysis; format: functional, cell-based
[4] = system: CAL-62; assay: Downregulation of CA-IX expression in human CAL-62 cells at 1 uM incubated for 48 hrs under hypoxia condition by Western blot analysis; format: functional, cell-based
[5] = system: MDA-MB-231; assay: Downregulation of EPAS-1 expression in human MDA-MB-231 cells at 1 uM incubated for 48 hrs under hypoxia condition by Western blot analysis; format: functional, cell-based
[6] = system: MDA-MB-231; assay: Downregulation of CA-IX expression in human MDA-MB-231 cells at 1 uM incubated for 48 hrs under hypoxia condition by Western blot analysis; format: functional, cell-based
[7] = system: CAL-62; assay: Downregulation of HIF1alpha expression in human CAL-62 cells at 1 uM incubated for 48 hrs under hypoxia condition by Western blot analysis; format: functional, cell-based
[8] = system: MDA-MB-231; assay: Downregulation of HIF1alpha expression in human MDA-MB-231 cells at 1 uM incubated for 48 hrs under hypoxia condition by Western blot analysis; format: functional, cell-based
[9] = biological target: T1, NAD-dependent protein deacetylase sirtuin-3, mitochondrial (Homo sapiens); assay: Activation of human SIRT3 overexpressing in human MDA-MB-231 cells assessed as increase in GDH activity at 50 uM incubated for 4 hrs by absorbance assay; format: cell-based
How it was run: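 MDA-MB-231 cells exposed 4 h to 50 μM compound. 10^6 cells lysed in GDH assay buffer for 10 min on ice. Supernatant mixed with developer and glutamate, incubated 3 min at 37 °C, absorbance read at 450 nm with buffer blank subtracted. SIRT3-overexpressing MDA-MB-231 cells served as reference.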

[10] = system: CAL-62; assay: Anticancer activity against human CAL-62 cells assessed as reduction in cell viability at 50 uM incubated for 24 to 48 hrs under hypoxia condition by trypan blue exclusion assay; format: functional, cell-based; conditions: time 24-48 hrs, TDE = time-dependent effect
How it was run: (§2)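 CAL-62 cells in RPMI 1640 with 10% FBS, treated with 50 μM compound (DMSO) for 24 and 48 h. Hypoxia induced with 200 μM CoCl2, kept in the medium during treatment. Viable cells counted by 0.4% trypan blue staining on a hemocytometer.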

[11] = biological target: T2, NAD-dependent protein deacetylase sirtuin-3, mitochondrial (Homo sapiens, UniProt Q9NTG7); assay: Binding affinity to N-terminal his-tagged human SIRT3 (114 to 380 residues) assessed as dissociation constant by SPR analysis
T2 sequence (Q9NTG7 whole entry): T1 sequence (whole entry)
How it was run: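 SPR with SIRT3 amine-coupled to the chip (sodium acetate pH 4.0; 1500–4000 RU). Analytes diluted to 200 μM in HBSP (20 mM Hepes, 150 mM NaCl, 0.005% P20; 2% DMSO), injected at 5, 10, 20, 40, 80 μM at 30 μL/min. Dissociation after 180 s. Reference chip lacked ligand. Apparent KD by Scatchard analysis. Run twice.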

[12] = system: CAL-62; assay: Downregulation of CA-IX expression in human CAL-62 cells at 50 uM incubated for 48 hrs under hypoxia condition by Western blot analysis; format: functional, cell-based
How it was run: (§3)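 CAL-62 or MDA-MB-231 cells made hypoxic with 200 μM CoCl2 for 24 h, then treated with 50 μM compound for 48 h with CoCl2 retained. Lysates (15 or 50 μg protein) immunoblotted for HIF-1α, EPAS-1 or CA-IX with ACTB, ECL detection. 3-TYP (1 μM) as control.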

[13] = system: CAL-62; assay: Anticancer activity against human CAL-62 cells assessed as reduction in cell viability at 50 uM incubated for 24 to 48 hrs under normoxia condition by trypan blue exclusion assay; format: functional, cell-based; conditions: time 24-48 hrs, TDE = time-dependent effect; how it was run: as §2
[14] = system: CAL-62; assay: Inhibition of clonogenicity in human CAL-62 cells at 50 uM incubated for 24 to 48 hrs under normoxia condition by crystal violet staining based assay; format: functional; conditions: time 24-48 hrs
How it was run: (§4)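 CAL-62 cells at 80–90% confluence treated with 50 μM compound for 24 or 48 h, in normoxia or with 200 μM CoCl2 (hypoxia). 500 cells replated per 100 mm dish and grown about 7 days. Colonies fixed in 4% formaldehyde, stained with 0.5% crystal violet, and counted.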

[15] = biological target: T3, NAD-dependent protein deacetylase sirtuin-1 (Homo sapiens) (UniProt Q96EB6); assay: Activation of N-terminal his-tagged human SIRT1 expressed in Escherichia coli at 10 uM using p53-acK381 as substrate in presence of NAD+ by NADH oxidation-coupled enzymatic assay; how it was run: as §1
T3 sequence (whole entry): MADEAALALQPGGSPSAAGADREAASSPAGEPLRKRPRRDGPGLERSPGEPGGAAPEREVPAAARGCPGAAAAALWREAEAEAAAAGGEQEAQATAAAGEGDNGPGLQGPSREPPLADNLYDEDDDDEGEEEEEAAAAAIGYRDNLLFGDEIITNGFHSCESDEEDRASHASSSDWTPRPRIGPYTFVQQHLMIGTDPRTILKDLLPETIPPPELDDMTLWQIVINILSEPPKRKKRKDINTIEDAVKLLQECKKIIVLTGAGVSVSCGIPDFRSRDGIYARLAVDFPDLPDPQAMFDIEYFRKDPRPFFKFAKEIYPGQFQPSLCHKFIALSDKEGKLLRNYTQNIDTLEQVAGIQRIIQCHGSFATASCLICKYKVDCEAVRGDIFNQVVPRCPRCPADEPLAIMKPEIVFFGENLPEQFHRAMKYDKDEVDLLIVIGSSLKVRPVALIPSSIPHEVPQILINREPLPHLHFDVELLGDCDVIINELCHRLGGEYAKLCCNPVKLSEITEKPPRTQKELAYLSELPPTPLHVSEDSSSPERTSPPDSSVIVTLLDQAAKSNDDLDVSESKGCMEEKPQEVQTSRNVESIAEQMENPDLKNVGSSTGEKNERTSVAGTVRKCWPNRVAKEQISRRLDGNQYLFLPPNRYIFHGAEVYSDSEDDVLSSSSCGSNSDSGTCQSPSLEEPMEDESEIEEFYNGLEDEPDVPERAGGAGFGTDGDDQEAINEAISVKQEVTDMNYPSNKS

[16] = biological target: NAD-dependent protein deacylase sirtuin-5, mitochondrial (Homo sapiens) (UniProt Q9NXA8); assay: Activation of N-terminal his-tagged human SIRT5 (34 to 302 residues) expressed in Escherichia coli at 10 uM using p53-acK381 as substrate in presence of NAD+ by NADH oxidation-coupled enzymatic assay
Chain of NAD-dependent protein deacylase sirtuin-5, mitochondrial (Homo sapiens) (Q9NXA8 37-310 limits assumed): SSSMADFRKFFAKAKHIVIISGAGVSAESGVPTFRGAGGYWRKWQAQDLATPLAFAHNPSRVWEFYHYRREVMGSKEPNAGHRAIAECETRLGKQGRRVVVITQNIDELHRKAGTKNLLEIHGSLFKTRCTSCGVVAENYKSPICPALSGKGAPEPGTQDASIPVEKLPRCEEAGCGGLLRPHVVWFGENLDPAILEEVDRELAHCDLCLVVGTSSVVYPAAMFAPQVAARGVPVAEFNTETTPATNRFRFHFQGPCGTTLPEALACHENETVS

[17] = system: CAL-62; assay: Inhibition of clonogenicity in human CAL-62 cells at 50 uM incubated for 24 to 48 hrs under hypoxia condition by crystal violet staining based assay; format: functional; conditions: time 24-48 hrs; how it was run: as §4
[18] = system: CAL-62; assay: Downregulation of HIF1alpha expression in human CAL-62 cells at 50 uM incubated for 48 hrs under hypoxia condition by Western blot analysis; format: functional, cell-based; how it was run: as §3
[19] = biological target: T4, NAD-dependent protein deacetylase sirtuin-2 (Homo sapiens) (UniProt Q8IXJ6); assay: Activation of N-terminal his-tagged human SIRT2 (43 to 356 residues) expressed in Escherichia coli at 10 uM using p53-acK381 as substrate in presence of NAD+ by NADH oxidation-coupled enzymatic assay
T4 sequence (whole entry): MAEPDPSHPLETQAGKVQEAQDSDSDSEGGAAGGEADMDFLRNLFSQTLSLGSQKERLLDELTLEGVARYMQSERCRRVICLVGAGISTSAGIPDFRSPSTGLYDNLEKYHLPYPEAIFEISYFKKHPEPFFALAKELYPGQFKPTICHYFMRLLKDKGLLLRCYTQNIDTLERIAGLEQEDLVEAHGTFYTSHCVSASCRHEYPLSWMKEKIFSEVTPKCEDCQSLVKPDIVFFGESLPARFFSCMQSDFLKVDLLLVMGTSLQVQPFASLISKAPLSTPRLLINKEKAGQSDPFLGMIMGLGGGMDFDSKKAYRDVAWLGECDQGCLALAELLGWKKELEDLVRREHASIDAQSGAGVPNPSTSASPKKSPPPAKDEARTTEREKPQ

Row | Structure (SMILES) | Activity [1] [%] | Activity ([2]; filed as activator) | other results
1 | CCOC(=O)C1=CN(C(=O)c2ccccc2)C=C(C(=O)OCC)C1c1ccccc1 | 157 | 188% | –
2 | c1cncc(-c2cnn[nH]2)c1 | – | – | Activity [3]: inactive; Activity [4]: inactive; Activity [5]: inactive; Activity [6]: inactive; Activity [7]: inactive; Activity [8]: inactive
3 | CCOC(=O)C1=CN(C(=O)c2ccc(F)cc2)C=C(C(=O)OCC)C1c1ccccc1 | 120 | 142% | –
4 | CCOC(=O)C1=CN(C(=O)c2cccc(F)c2)C=C(C(=O)OCC)C1c1ccccc1 | 120 | 196% | –
5 | CCOC(=O)C1=CN(C(=O)c2cccc(Br)c2)C=C(C(=O)OCC)C1c1ccccc1 | 120 | 214% | –
6 | CCOC(=O)C1=CN(C(=O)c2ccc(OC)cc2)C=C(C(=O)OCC)C1c1ccccc1 | 120 | – | Activity [9]: inactive; Activity [10]: Tde; Kd [11]: 72 µM; Activity [12]: Active; Activity [13]: Tde
7 | CCOC(=O)C1=CN(C(=O)c2ccc(C#N)cc2)C=C(C(=O)OCC)C1c1ccccc1 | 120 | – | –
8 | CCOC(=O)C1=CN(C(=O)c2ccc(Cl)cc2)C=C(C(=O)OCC)C1c1ccccc1 | 120 | 237% | Kd [11]: 74 µM
9 | CCOC(=O)C1=CN(C(=O)c2ccc([N+](=O)[O-])cc2)C=C(C(=O)OCC)C1c1ccccc1 | 120 | – | –
10 | CCOC(=O)C1=CN(C(=O)c2ccsc2)C=C(C(=O)OCC)C1c1ccccc1 | 120 | – | Activity [2]: inactive
11 | CCOC(=O)C1=CN(C(=O)C2CCCCC2)C=C(C(=O)OCC)C1c1ccccc1 | 120 | Active | –
12 | CCOC(=O)C1=CN(C(=O)c2cccc(OC)c2)C=C(C(=O)OCC)C1c1ccccc1 | – | 217% | Activity ([9]; filed as activator): Active; Activity [10]: Tde; Kd [11]: 78 µM; inhibition at 50 µM [14]: 53%; Activity [15]: inactive; Activity [16]: inactive; inhibition at 50 µM [17]: 53%; Activity [18]: Active; Activity [19]: inactive; Activity [12]: Active; Activity [13]: Tde
13 | CCOC(=O)C1=CN(C(=O)c2cccc(Cl)c2)C=C(C(=O)OCC)C1c1ccccc1 | 120 | 204% | –
14 | CCOC(=O)C1=CN(C(=O)Cc2ccccc2)C=C(C(=O)OCC)C1c1ccccc1 | 176 | Active | –
15 | CCOC(=O)C1=CN(C(=O)c2ccco2)C=C(C(=O)OCC)C1c1ccccc1 | 120 | – | –
16 | CCOC(=O)C1=CN(C(=O)c2cc(OC)c(OC)c(OC)c2)C=C(C(=O)OCC)C1c1ccccc1 | 128 | 269% | Activity ([9]; filed as activator): 175%
17 | CCOC(=O)C1=CN(C(=O)c2ccc(Br)cc2)C=C(C(=O)OCC)C1c1ccccc1 | 120 | 184% | –
18 | CCOC(=O)C1=CN(C(=O)c2cccs2)C=C(C(=O)OCC)C1c1ccccc1 | 120 | – | –
19 | CCOC(=O)C1=CN(C(=O)c2cccc([N+](=O)[O-])c2)C=C(C(=O)OCC)C1c1ccccc1 | 120 | – | –
